High-throughput results as filed in PubChem.
Only some compounds are listed: those with a hit (about 3.9% of all), similar ones and a draw of the others.
697 NFkB inh: inhibitors of PMA/ionomycin-induced NF-kB reporter, 697 cells, primary screen, B-cell NF-kB inhibitor project, cell-based, luminescence, uHTS; 330,000 compounds, 0.33% hits; inhibition, % at 4 µM; 697 B-cell NF-kB luciferase reporter, 16 h; in the data active = inhibition above about 35%
Jurkat NFkB inh: inhibitors of induced NF-kB luciferase reporter, primary screen, TCR NF-kB activation inhibitor project, cell-based, luminescence, uHTS; Jurkat, PMA/ionomycin-induced NF-kB luciferase reporter; inhibition, % at 4 µM; 330,000 compounds, 0.53% hits; in the data active = inhibition above about 50%
UPR CHOP act: activators of apoptotic CHOP UPR arm, primary screen, cell-based, CHO-CHOP luciferase reporter, luminescence, uHTS. 330,000 compounds, 0.34% hits. activation, % at 10 µM. UPR activation; percent of tunicamycin response over DMSO baseline;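 active = at 10 µM dose, activation of 40% or more, normalized to positive control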;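 note: 100% = tunicamycin at 10 µg/mL and 0% = DMSO alone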
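Assay system: CHO cells with stable CHOP pathway luciferase reporter; Buffer or medium: F12 plus 10% serum; Times: 16-18 h cell attachment, then 6 h compound exposure, 37 °C; Signal: luciferase luminescence; Read-out basis: percent activation relative to tunicamycin control; Control set: tunicamycin high control, DMSO low control.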
UPR XBP1 act: activators of adaptive XBP1 UPR arm, primary screen, cell-based, CHO-XBP1 luciferase reporter, luminescence, uHTS | IRE1-XBP1 UPR activation; percent of tunicamycin response, DMSO as zero | activation, % at 20 µM | 330,000 compounds, 0.33% hits | AID 463104, 2010;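 active = versus positive control, 20 µM dose yields 30% or more activation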;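 note: 100% = tunicamycin at 10 µg/mL and 0% = DMSO only wells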
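Signal: luciferase luminescence; Assay system: CHO-XBP1 luciferase reporter cells; Amount: one thousand reporter cells per well; Dosing: 20 µM single concentration, DMSO 1%; Benchmarks: high control tunicamycin 10 µg/mL final, low control DMSO vehicle only; Schedule: 6 h compound exposure at 37 °C, 5% CO2; Evaluation: percent activation relative to tunicamycin reference.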
Gli-Sufu block: Gli-Sufu pathway antagonists, primary screen, luciferase luminescence, Sufu-KO-LIGHT cells, uHTS; 340,000 compounds, 0.74% hits; inhibition, % at 5 µM; Sufu-KO-LIGHT fibroblasts, Gli luciferase reporter luminescence;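 active = inhibition above about 55%, limit read from the data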;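 note: 0% = DMSO-treated cells and 100% = wells with medium but no cells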
CHOP inhibitor: inhibitors of CHOP promoter induction, primary screen, cell-based, unfolded protein response, luciferase reporter. CHO-K1 CHOP-promoter luciferase, tunicamycin-induced, 15-18 h. inhibition, % at 10 µM. 220,000 compounds, 3.8% hits. AID 2732, 2010;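 active = compounds that reduced the stress-induced luciferase reporter signal by more than about 70% of percent inhibition, limit read from the data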;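 note: 0% = tunicamycin plus vehicle and 100% = wells without tunicamycin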
CHOP inh conf: retest of CHOP induction inhibitors, confirmation, cell-based; CHO-CHOP promoter luciferase reporter, tunicamycin-induced, luminescence; shares compounds with CHOP inhibitor; inhibition, % at 10 µM; 2,100 compounds, 45% hits; AID 504437, 2011;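 active = mean of three repeat readings of reporter signal inhibition above a set limit, cut at about 70% in these data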;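 note: 0% = tunicamycin plus vehicle and 100% = wells lacking tunicamycin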
* = called active by the depositor; · = not tested or not shown.

SMILES	697 NFkB inh	Jurkat NFkB inh	UPR CHOP act	UPR XBP1 act	Gli-Sufu block	CHOP inhibitor	others
CN(C)c1cc[n+](CC(O)C[n+]2ccc(N(C)C)cc2)cc1	6.9	-0.6	1.2	-0.5	4.7	·
N[C@H](CCCCCP(=O)(O)O)C(=O)O	·	·	·	·	·	-4.3
CCCCc1cc(=O)oc2cc(OCC(=O)N3C[C@H]4C[C@@H](C3)c3cccc(=O)n3C4)c(Cl)cc12	18.8	20.8	-0.1	-1.7	-2.1	·
C=CCn1c(O)c(C(CC)=Nc2ccc(N(CC)CC)cc2)c(=O)[nH]c1=O	-13.1	8.6	2.7	-1.3	23.1	102.7*	CHOP inh conf=95.9*
O=C1NC(=O)N(c2cccc(Cl)c2)C(=O)/C1=C\c1ccc(Sc2nc3ccccc3[nH]2)o1	11.8	13.8	2.7	-5.8	0.6	4.3
OC(Cc1ccccc1)(c1ccccc1)C1CN2CCC1CC2 (centres undefined)	-24.6	5.2	0.1	-2.4	1.5	42.0
CCOC(=O)C1CCCN(c2ccc([N+](=O)[O-])c3nonc23)C1 (centres undefined)	·	·	·	·	1.7	29.6
CC[C@@]1(O)C(=O)OCc2c1cc1n(c2=O)Cc2cc3ccccc3nc2-1	·	·	·	·	·	-27.3
O=[N+]([O-])c1c(Cl)c(Cl)c(Cl)c(Cl)c1Cl	·	·	·	·	5.8	·
O=C(/C=C/c1ccccc1)c1c(O)n(CCc2ccccc2)c(=O)[nH]c1=O	5.7	-11.8	0.7	1.8	-11.2	91.5*
O=C1NC(=O)N(c2ccccc2)C(=O)/C1=C/c1ccc(Sc2ccccc2)o1	·	·	·	·	4.1	103.7*	CHOP inh conf=-26.3
O=Cc1cn(Cc2ccccc2F)c2ccccc12	13.7	8.2	-2.6	-2.5	2.7	25.8
O=C(Nc1ccccc1)OC1CN=C(N[N+](=O)[O-])NC1 (centres undefined)	10.0	-9.1	-1.8	-0.3	48.3	39.0
C[n+]1c(-c2ccccc2)sc2ccccc21	-20.1	-10.7	-1.0	-1.8	0.4	·
O=C1NC(=O)N(CCC2=CCCCC2)C(=O)/C1=C\c1cccs1	16.9	1.7	2.0	7.9	14.0	93.9*
CCCCn1c(N)c(C(=O)OCCOC)c2nc3ccccc3nc21	12.0	7.0	0.2	1.3	-0.8	-9.0
CCOC(=O)c1c(/N=C/c2c(O)n(-c3cccc(C)c3)c(=O)[nH]c2=O)sc2c1CCCC2	-3.2	3.2	4.4	2.1	2.1	97.5*	CHOP inh conf=88.1*
CCCCCCOC(=O)c1ccccc1N	-43.7	-52.5	6.5	3.6	-39.3	97.0*	CHOP inh conf=102.9*
CCCCC(CC)COC(=O)c1ccccc1C(=O)OCC(CC)CCCC (centres undefined)	0.1	3.4	-0.5	-8.6	2.4	·
C[C@]12CCC(=O)C=C1C=CC1C2CC[C@@]2(C)C1CC[C@@H]2O (some centres undefined)	·	·	·	·	8.1	·
FCCN(CCF)c1cccc(Cl)c1	24.1	2.8	0.0	-5.8	-19.7	5.3
OC(c1ccccc1)(c1ccccc1)C1CCNCC1	4.4	-4.8	1.7	-3.8	5.6	108.4*	CHOP inh conf=17.7
O=c1[nH]c(=O)n(C2CCCCC2)c(O)c1/C=C/C=Nc1ccccc1	-1.1	-4.9	0.8	2.2	-6.5	99.7*	CHOP inh conf=35.7
NC(N)=N/N=C/c1cn(-c2ccccc2)nc1-c1cccs1	6.9	26.2	9.4	15.8	7.3	106.3*	CHOP inh conf=98.2*
CCOC(=O)c1sc(N=Nc2c(O)[nH]c(=O)[nH]c2=O)c(C(=O)OCC)c1C	-23.4	-10.8	2.5	13.9	·	105.0*	CHOP inh conf=106.0*
SMILES	697 NFkB inh	Jurkat NFkB inh	UPR CHOP act	UPR XBP1 act	Gli-Sufu block	CHOP inhibitor	others
COc1ccc(C(=O)C2CCCN(Cc3cnc(C)s3)C2)cc1OC (centres undefined)	0.7	-6.8	-0.6	-0.8	11.5	-8.1
CC12Cc3cn[nH]c3C=C1CCC1C2CCC2(C)C1CCC2(C)O (centres undefined)	·	·	·	·	10.0	·
Cc1cc2c(cc1C)NP(=S)(c1ccccc1)N2	·	·	·	·	-6.7	·
O=C(/C=C/c1ccc2c(c1)OCO2)c1c(O)n(CCc2ccccc2)c(=O)[nH]c1=O	-14.9	6.7	2.0	-1.2	4.3	12.1
COCCCn1c(N)c(C(=O)NCCC(C)C)c2nc3ccccc3nc21	7.4	-5.6	-1.9	3.5	6.5	99.0*	CHOP inh conf=99.1*
CCOc1ccc(N=Cc2c(O)n(C(C)(C)C)c(=O)[nH]c2=O)cc1	5.6	14.6	-1.4	0.6	-3.0	98.6*	CHOP inh conf=127.1*
C=CCN1C(=O)NC(=O)/C(=C\c2ccc(-c3ccccc3[N+](=O)[O-])o2)C1=O	8.6	0.8	-0.3	-0.3	-13.8	105.2*	CHOP inh conf=-35.6
CCOC(=O)CNC(=O)CNC(=O)C(Cc1ccc(N(CCCl)CCCl)cc1)NC(C)=O (centres undefined)	-0.9	-2.5	1.5	-7.0	15.9	33.7
O=c1[nH]c(O)c(C=Nc2ccccc2Sc2ccccc2)c(=O)[nH]1	-10.1	1.0	0.5	2.3	-15.4	100.5*	CHOP inh conf=-33.9
O=C1NC(=S)NC(=O)C1=Cc1cccn1-c1ccc(O)cc1	·	·	·	·	-0.2	107.1*	CHOP inh conf=-267.0
COc1ccccc1C=C1C(=O)NC(=S)NC1=O	·	·	·	·	-6.9	·
Cc1ccc(NC(=O)CN2C(=O)CN=C(c3ccccc3)c3cc(Cl)ccc32)cc1	-0.3	13.9	0.5	-2.4	0.1	107.0*	CHOP inh conf=33.9
COc1cc(O)cc2c1cc([N+](=O)[O-])c1c(C(=O)O)cc3c(c12)OCO3	-8.4	-8.7	-1.1	-3.8	4.0	·
COc1cccc(NC2=NCCCS2)c1	-1.8	2.4	3.1	-3.1	17.5	·
C=CCn1c(O)c(C(C)=Nc2ccc(N(CC)CC)cc2)c(=O)[nH]c1=O	-65.4	42.1	2.1	1.4	5.2	55.8
Cc1cccc(OP(=O)(Oc2ccccc2)OC(c2ccccc2)C(F)(F)F)c1 (centres undefined)	-23.6	-10.5	0.6	-4.4	-4.8	76.3*
O=C1NC(=S)N(Cc2ccco2)C(=O)/C1=C\c1cccs1	·	·	·	·	·	-12.5
C[Se]C[C@H](N)C(=O)O	·	·	·	·	·	-5.1
CC(C)n1c(O)c(C2c3cc(Cl)ccc3Oc3[nH]c(=O)n(C(C)C)c(=O)c32)c(=O)[nH]c1=O (centres undefined)	·	·	·	·	6.7	107.3*	CHOP inh conf=62.0
C[CH2][Hg][S]c1ccccc1C(=O)O	-84.1	30.9	-11.4	-11.7	76.2*	·
Fc1cccc(F)c1-c1nc(-c2ccc(Cl)cc2)no1	-118.2	-87.4	3.4	4.8	-63.7	-20.1
O=C1NC(=O)N(Cc2ccco2)C(=O)/C1=C/c1ccc(-c2cccc([N+](=O)[O-])c2)o1	9.6	2.2	28.7	11.8	29.8	97.7*	CHOP inh conf=-104.4
